# Experimental data gathered from unrelated publications.
# Each line is one published result; the experiments were not run side by side.
# Target: Calcium/calmodulin-dependent protein kinase type 1D (CAMK1D, Homo sapiens, UniProt Q8IU85)
SMILES,test,conditions,remaining binding [%]
CN(C)c1nccc(-c2cnn3ncccc23)n1,binding,1 µM,100
O=S(=O)(NC1CCC(c2cc(F)ccc2F)(S(=O)(=O)c2ccc(Cl)cc2)CC1)C(F)(F)F (stereo not shown),"cell-free assay, competition with immobilised ligand",1 µM,79
c1cnn2ncc(-c3ccnc(N4CCC45COC5)n3)c2c1,binding,1 µM,89
CNC(=O)[C@@H]1CC[C@@H](n2c(-c3ccc4cnccc4c3)nc3ccc(C(=O)NCc4cccc(C(N)=O)c4)cc32)C1,"binding, competition with immobilised ligand",1 µM,100
CN(C)c1nccc(-c2cnc3ncccn23)n1,binding,1 µM,80
Cn1nc(C(=O)NCc2ccc(C(=O)O)cc2)cc1-c1ccc2[nH]ccc2c1,"cell-free assay, competition with immobilised ligand",0.1 µM,95
O=C(c1ccc(Nc2nccc(-c3cc4ccccc4s3)n2)cc1)N1CCC(N2CCCC2)CC1,"binding, competition with immobilised ligand",1 µM,31
CN(C)c1ncc(F)c(-c2cnn3ncccc23)n1,binding,1 µM,78
O=C(c1ccc(Nc2ncc(Cl)c(-c3cc4ccccc4s3)n2)cc1)N1CCC(N2CCCC2)CC1,"binding, competition with immobilised ligand",1 µM,29
N#Cc1ccc(Nc2ccc3[nH]c(=O)[nH]c3c2)c(Cl)c1,"cell-free assay, competition with immobilised ligand",1 µM,92
c1cncc(-c2cccc(Nc3nccc(NC4CCCCC4)n3)c2)c1,"binding, competition with immobilised ligand",10 µM,72
CN([C@@H]1CCc2c(CC(=O)O)c3cc(S(C)(=O)=O)ccc3n2C1)S(=O)(=O)c1ccc(F)cc1,"cell-free assay, competition with immobilised ligand",1 µM,99
COc1cnc(Nc2cccc(S(N)(=O)=O)c2)nc1N1CCN(c2ccccc2)CC1,"binding, competition with immobilised ligand",1 µM,100
CN(c1nccc(-c2cnn3ncccc23)n1)C1CC1,binding,1 µM,100
O=C(O)[C@H]1[C@H](Cn2nnc3ccccc3c2=O)CC[C@@H]1C(=O)c1ccc(OCCC2CCOCC2)cc1,"cell-free assay, competition with immobilised ligand",1 µM,96
COc1ncc2cc3ccccc3nc2c1C#N,"cell-free assay, competition with immobilised ligand",5 µM,98
Cc1cnc(Nc2ccc(C(=O)N3CCC(N4CCCC4)CC3)cc2)nc1-c1cc2ccccc2s1,"binding, competition with immobilised ligand",1 µM,8.3
N[C@@H]1CCN(c2nccc(-c3cnn4ncccc34)n2)C1,binding,1 µM,100
COc1ccc2c(c1)O[C@@H](c1ccc(OC)c(OC)c1)C[C@H]2NC(=O)C1(c2ccc3c(c2)OC(F)(F)O3)CC1,"cell-free assay, competition with immobilised ligand",1 µM,94
C[C@@H]1CCN(c2nccc(-c3cnn4ncccc34)n2)C1,binding,1 µM,86
O=C(N[C@H]1CCCCC/C=C\C2C[C@@]2(C(=O)O)NC(=O)[C@@H]2C[C@@H](Oc3ccncc3)CN2C1=O)OC1CCCC1 (stereo partly shown),"cell-free assay, competition with immobilised ligand",1 µM,94
O=C(Nc1c[nH]nc1C(=O)NC1CCNCC1)c1cc(F)cc(F)c1,"binding, competition with immobilised ligand",1 µM,100
